Data: publication PMC10655119 (Journal of the American Chemical Society, 2023)

Tests used:
Format in all cases: cell-based
[1] = system: HeLa cells; experiment: Lactate dehydrogenase; conditions: 1 h
How it was run: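 HeLa cells exposed to CPP-additives at 2.5, 5 or 10 μM for 1 h in serum-free FluoroBrite DMEM. Membrane integrity judged by lactate dehydrogenase released into the medium. Mean ± SE of three biological replicates.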

[2] = system: HeLa cells; experiment: Mitochondrial dehydrogenase; conditions: 1 h, serum-free FluoroBrite DMEM
How it was run: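 HeLa cells exposed 1 h to CPP-additive (2.5, 5 or 10 μM) in serum-free FluoroBrite DMEM, then viability read by WST-1 reduction to formazan by mitochondrial dehydrogenase. For prolonged exposure, cells coincubated 1 h with NLS-mCherry-R10 cargo plus additive, supernatant replaced with fresh culture medium, and WST-1 read after 24 h.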

[3] = system: HeLa cells; experiment: Protein-CPP; conditions: 1 h; for Delivery of I into the cytosol with CPP-additive at 2.5 μM: I 5 μM + CPP-additive 2.5 μM, serum-free
[4] = system: HeLa cells; experiment: Time-lapse fluorescence microscopy of Cy5-labeled CPP-additives; conditions: for Time until nucleolar mCherry signals are observed: serum-free, images at 60 s intervals
How it was run: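 HeLa cells given Cy5-labeled R10 peptide additives (1 μM), with or without the hydrophobic motif, in serum-free FluoroBrite DMEM. Confocal imaging at 5 and 10 min, with line-scan profiles of Cy5 distribution. For cotreatment, NLS-mCherry-R10 cargo (5 μM) and additive were added after 60 s of baseline imaging. Frames taken every 60 s for 15 min to track nucleolar mCherry.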

[5] = HeLa, 2.5, 5 or 10 μM CPP-additive
[6] = HeLa, 2.5, 5 or 10 μM CPP-additive, three biological replicates

TNB-R10-ILIL [compound 4]
LDH release (membrane integrity) [1, 5]: no LDH release | Cytotoxicity (WST1 assay) [2, 6]: no cytotoxic effect

TNB-R10-Nal2 [compound 7]
Delivery of I into the cytosol with CPP-additive at 2.5 μM [3]: successful delivery

TNB-R10-Nal [compound 6]
Delivery of I into the cytosol with CPP-additive at 2.5 μM [3]: successful delivery

TNB-Cy5-R10 [compound 22]
Line-scan profile of Cy5 fluorescence after 10 min ([4]; 1 μM peptide alone): mainly observed within the interior of cells | Localisation of Cy5-labeled CPP-additive over time ([4]; 1 μM peptide alone, serum-free FluoroBrite DMEM, 37 °C, time-lapse): quickly enters the cytosol | Time until nucleolar mCherry signals are observed ([4]; I 5 μM + Cy5-additive 1 μM): 15 min

TNB-R10-ILLL [compound 5]
LDH release (membrane integrity) [1, 5]: no LDH release | Cytotoxicity (WST1 assay) [2, 6]: no cytotoxic effect

TNB-R10-FWF [compound 3]
LDH release (membrane integrity) ([1]; HeLa, 5 μM CPP-additive): significantly released | Cytotoxicity (WST1 assay) ([2]; HeLa, 5 μM CPP-additive): no cytotoxicity

alk-Cy5-R10-ILFF [alkylated analogue]
Membrane interaction and facilitation of protein-CPP uptake ([4]; alk-Cy5-R10-ILFF 1 μM alone or with I 5 μM, 10 min): incapable of both interacting with the cell membrane and facilitating the uptake of protein-CPPs

O=C(O)CCCc1ccc2ccc3cccc4ccc1c2c34 [PyB, pyrenebutyrate, reference compound]
Uptake of I at lowered I concentration with PyB ([3]; PyB 50 μM 5 min, then I 5 μM): loss of enhanced uptake of I | Uptake of I after pretreatment with PyB at 10 μM and lower ([3]; PyB 10 and 5 μM 5 min, then I): only endosomal uptake

TNB-Cy5-R10-ILFF [compound 23]
Line-scan profile of Cy5 fluorescence after 10 min ([4]; 1 μM peptide alone): remained concentrated around the cell periphery | Time until cell-surface-associated additive is internalized into endosomes ([4]; 23 1 μM 5 min at 37 °C, washed, time-lapse 30 min): 30 min | Cell membrane accumulation of additive in the presence of I ([4]; I 5 μM + Cy5-additive 1 μM): persisted even after 10 min | Time until nucleolar mCherry signals are observed ([4]; I 5 μM + Cy5-additive 1 μM): 3 min
